Tests used:
[1] = Half-life in culture medium.; format: ADME
[2] = Partition coefficient (logP); format: physicochemical; conditions: octanol/water
Method in brief: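 Octanol/water partition coefficient (logP) determined by HPLC using a microscale method adapted from earlier work on nucleoside analogues.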

CEM-SS [3] = assay: (§1) Compound was tested for antiviral activity against the CEM-SS cell lines infected with HIV-1.; format: functional, cell-based; conditions: Homo sapiens
Method in brief: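 CEM-SS cells infected with 100 TCID50 HIV-LAI for 30 min, unbound virus removed by two washes, then cultured 5 days with graded compound concentrations. Virus production quantified as reverse transcriptase activity in culture supernatant. EC50 derived from median effect plot of dose-effect data.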

CEM-SS [4] = assay: as §1; format: functional; conditions: Homo sapiens
MRC5 [5] = assay: Compound was tested for antiviral activity against the MRC-5 cells infected with HSV-2.; format: functional, cell-based; conditions: Homo sapiens
Method in brief: (§2)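 Confluent cells in MEM with 5% FBS infected with 100 CCID50 virus (HSV-1 strain F or HSV-2 strain G) for 1 h at 37 °C, then exposed to compound from 1 mM to 1 uM. Cytopathic effect scored daily. EC50 is the concentration that reduces CPE by 50% once CPE is complete in untreated infected controls.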

MT4 [6] = assay: (§3) Compound was tested for antiviral activity against the MT-4 cell lines infected with HIV-1.; format: functional, cell-based; conditions: Homo sapiens
Method in brief: (§4)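 MT-4 cells infected with 50 TCID50 HIV-1 IIIB for 30 min, washed twice, then cultured 5 days with graded compound concentrations. Protection from virus-induced cytopathogenicity read by MTT reduction to formazan. EC50 taken from median effect plot of dose-effect data.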

MT4 [7] = assay: as §3; format: functional; conditions: Homo sapiens; method in brief: as §4
MRC5 [8] = assay: (§5) Compound was tested for antiviral activity against the MRC-5 cells infected with HSV-1.; format: functional; conditions: Homo sapiens; method in brief: as §2
MRC5 [9] = assay: as §5; format: functional, cell-based; conditions: Homo sapiens; method in brief: as §2
Vero [10] = assay: (§6) Compound was tested for antiviral activity against the Vero cells infected with HSV-1.; format: functional, cell-based; conditions: Chlorocebus sabaeus; method in brief: as §2
Vero [11] = assay: as §6; format: functional; conditions: Chlorocebus sabaeus
Vero [12] = assay: Compound was tested for antiviral activity against the Vero cells infected with HSV-2; format: functional, cell-based; conditions: Chlorocebus sabaeus; method in brief: as §2
[13] = Percent decomposition in water at specified pH 7.2; conditions: buffer
[14] = Half-life in RPMI1640 medium.; format: ADME

Structure (SMILES) | half-life [1] [min] | logP ([2]; read-out: logP) | EC50 (CEM-SS [3]) [nM] | CC50 (CEM-SS [4]) [µM] | EC50 (MRC5 [5]) [µM] | EC50 (MT4 [6]) [nM] | CC50 (MT4 [7]) [µM] | CC50 (MRC5 [8]) [µM] | EC50 (MRC5 [9]) [µM] | EC50 (Vero [10]) [nM] | CC50 (Vero [11]) [µM] | EC50 (Vero [12]) [nM] | percent decomposition [13] [%] | half-life [14] [min] | logP [2]
CC(C)(C)C(=O)SCCOP(=O)(O)COCCn1cnc2c(N)ncnc21 | 13800 |  |  |  |  |  |  |  |  |  |  |  |  |  | 
CC(=O)SCCOP(=O)(O)COCCn1cnc2c(N)ncnc21 | 1150 |  |  |  |  |  |  |  |  |  |  |  |  |  | 
CC(C)C(=O)SCCOP(=O)(O)COCCn1cnc2c(N)ncnc21 | 1730 |  |  |  |  |  |  |  |  |  |  |  |  |  | 
CC(C)C(=O)SCCOP(=O)(COCCn1cnc2c(N)ncnc21)OCCSC(=O)C(C)C | 498 | 2.31 | 90 | 13 | 1.2 | 510 | 3.8 | 30.2 | 1.69 | 1350 | 23 | 1140 | 1.6 |  | 
CC(=O)SCCOP(=O)(COCCn1cnc2c(N)ncnc21)OCCSC(C)=O | 222 | 0.32 | 100 | 23 | 8.9 | 1100 | 7.6 | 148 | 12.6 | 14200 | 126 | 10200 | 4 | > 1440 | 
CC(C)(C)C(=O)SCCOP(=O)(COCCn1cnc2c(N)ncnc21)OCCSC(=O)C(C)(C)C | 4900 | 3.41 | 30 | 5.8 | 0.97 | 650 | 15 | 48.5 | 1.43 | 1070 | 36.8 | 1120 | 3 |  | 
Nc1ncnc2c1ncn2CCOCP(=O)(OCCSSCCO)OCCSSCCO | 2300 | 0.21 | 2000 | 67 | 26.5 | 6900 | 50 | > 100 | 32.3 | 22300 | > 100 | 27400 | 13.9 | > 1440 | 
Nc1ncnc2c1ncn2CCOCP(=O)(OCCSC(=O)c1ccccc1)OCCSC(=O)c1ccccc1 | 1540 | 3.93 | 50 | 3.9 | 4.75 | 410 | 2.4 | 18.7 | 3.48 | 2560 | 12.7 | 2890 | 1.7 |  | 
Nc1ncnc2c1ncn2CCOCP(=O)(O)OCCSC(=O)c1ccccc1 | 3890 |  |  |  |  |  |  |  |  |  |  |  |  |  | 
CC(C)(C)C(=O)OCOP(=O)(COCCn1cnc2c(N)ncnc21)OCOC(=O)C(C)(C)C [ADEFOVIR DIPIVOXIL] | 300 | 2.48 | 40 | 4.4 | 0.91 | 80 | 0.74 | 15.7 | 1.23 | 870 | 22.6 | 1150 | 32.7 | 300 | 
Nc1ncnc2c1ncn2CCOCP(=O)(O)O [ADEFOVIR] |  |  | 420 | > 10 | 33.5 | > 10000 | > 10 | > 100 | 29.7 | 38500 | > 100 | 32700 |  |  | -4.11
